Assay results as given in ChEMBL document CHEMBL2176901, “Pyrrolo[3,4-h]quinolinones a new class of photochemotherapeutic agents” (Bioorg Med Chem, 2011).

Legend:
Assay type in all cases: functional, cell-based
LoVo [1] = test: Phototoxicity in 3.75 J/cm'2 UV-A irradiated human LoVo cells after 72 hrs by MTT assay; details: light or radiation study
Outline: (§1)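 Seeded at 5 × 10³ cells/well with 10% FBS: MCF-7 and NCTC-2544 in DMEM, LoVo in Ham's F12. Pre-incubated 18 h at 37 °C, 5% CO2. Compound (DMSO stock diluted in HBSS pH 7.2) was applied for 30 min at 37 °C, then UV-A irradiation (mainly 365 nm, 4.0 mW/cm²). Medium was restored for 72 h before MTT. IC50 is the mean ± SEM of three experiences.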

Jurkat [2] = test: Phototoxicity in 3.75 J/cm'2 UV-A irradiated human Jurkat cells after 72 hrs by MTT assay; details: light or radiation study
Outline: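 Jurkat cells (8 × 10³/well) in RPMI-1640 with 10% FBS, held 18 h at 37 °C, 5% CO2. Compound stock in DMSO was diluted in HBSS pH 7.2 and added for 30 min at 37 °C. Cells were UV-A irradiated (lamp mainly 365 nm, 4.0 mW/cm²), then returned to medium for 72 h. MTT readout. IC50 is the mean ± SEM of three experiences.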

[3] = Phototoxicity in 3.75 J/cm'2 UV-A irradiated human NCTC-2544 cells after 72 hrs by MTT assay; details: NCTC-2544, light or radiation study; outline: as §1
HL-60 [4] = test: Phototoxicity in 3.75 J/cm'2 UV-A irradiated human HL60 cells after 72 hrs by MTT assay; details: HL-60, light or radiation study
Outline: (§2)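 HL-60 and Jurkat (8×10³/well, RPMI-1640) and MCF-7, LoVo, NCTC-2544 (5×10³/well; DMEM or Ham's F12) preincubated 18 h at 37 °C, 5% CO₂. Compound in DMSO diluted in HBSS pH 7.2, 30 min at 37 °C, then UV-A at 2.5 or 3.75 J/cm². Medium replaced, 72 h incubation, MTT read-out. IC50 as mean ± SEM of three experiments.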

MCF7 [5] = test: Phototoxicity in 3.75 J/cm'2 UV-A irradiated human MCF7 cells after 72 hrs by MTT assay; details: MCF7, light or radiation study; outline: as §1
[6] = Phototoxicity in 2.5 J/cm'2 UV-A irradiated human NCTC-2544 cells after 72 hrs by MTT assay; details: NCTC-2544, light or radiation study; outline: as §2
LoVo [7] = test: Phototoxicity in 2.5 J/cm'2 UV-A irradiated human LoVo cells after 72 hrs by MTT assay; details: light or radiation study; outline: as §2
MCF7 [8] = test: Phototoxicity in 2.5 J/cm'2 UV-A irradiated human MCF7 cells after 72 hrs by MTT assay; details: MCF7, light or radiation study; outline: as §2
Jurkat [9] = test: Phototoxicity in 2.5 J/cm'2 UV-A irradiated human Jurkat cells after 72 hrs by MTT assay; details: light or radiation study; outline: as §2
HL-60 [10] = test: Phototoxicity in 2.5 J/cm'2 UV-A irradiated human HL60 cells after 72 hrs by MTT assay; details: HL-60, light or radiation study; outline: as §2

Row | SMILES | IC50 (LoVo [1]) [µM] | IC50 (Jurkat [2]) [µM] | IC50 [3] [µM] | IC50 (HL-60 [4]) [µM] | IC50 (MCF7 [5]) [µM] | IC50 [6] [µM] | IC50 (LoVo [7]) [µM] | IC50 (MCF7 [8]) [µM] | IC50 (Jurkat [9]) [µM] | IC50 (HL-60 [10]) [µM]
1 | Cc1[nH]c(C(=O)O)c2c1-c1[nH]c(=O)c(S(=O)(=O)c3ccccc3)cc1CC2 | > 20 | > 20 | > 20 | > 20 | > 20 | > 20 | > 20 | > 20 | > 20 | > 20
2 | Cn1c2c(cc(S(=O)(=O)c3ccccc3)c1=O)CCc1cn(-c3ccccc3)cc1-2 | > 20 | > 20 | > 20 | > 20 | > 20 | > 20 | > 20 | > 20 | > 20 | > 20
3 | O=c1[nH]c2c(cc1S(=O)(=O)c1ccccc1)CCc1cn(-c3ccccc3)cc1-2 | > 20 | 7.4 | > 20 | 8 | > 20 | > 20 | > 20 | > 20 | > 20 | 12.2
4 | CCOC(=O)c1[nH]c(C)c2c1CCc1cc(S(=O)(=O)c3ccccc3)c(=O)[nH]c1-2 | 13.6 | 10 | 15 | 9.1 | > 20 | > 20 | 17.5 | > 20 | 18 | 13.7
5 | CCOC(=O)c1[nH]c(C)c2c1CCc1cc(S(=O)(=O)c3ccccc3)c(=O)n(C)c1-2 | 13.2 | 12.5 | > 20 | 5.8 | > 20 | > 20 | > 20 | > 20 | > 20 | > 20
6 | CCOC(=O)c1c2c(c(C)n1Cc1ccccc1)-c1c(cc(S(=O)(=O)c3ccccc3)c(=O)n1C)CC2 | 8.7 | 1.3 | 14.3 | 2.6 | 14.4 | > 20 | 12.1 | > 20 | 2.9 | 5.4
7 | Cn1c2c(cc(S(=O)(=O)c3ccccc3)c1=O)CCc1cn(Cc3ccccc3)cc1-2 | 2.8 | 2.5 | 5.8 | 2.8 | 3.7 | 8.2 | 3.9 | 6.6 | 3.6 | 4.4
8 | Cn1cc2c(c1)-c1c(cc(S(=O)(=O)c3ccccc3)c(=O)n1C)CC2 | > 20 | > 20 | > 20 | > 20 | > 20 | > 20 | > 20 | > 20 | > 20 | > 20
9 | Cc1c2c(c(C(=O)O)n1Cc1ccccc1)CCc1cc(S(=O)(=O)c3ccccc3)c(=O)[nH]c1-2 | > 20 | > 20 | > 20 | > 20 | > 20 | > 20 | > 20 | > 20 | > 20 | > 20
10 | Cn1cc2c(c1)-c1[nH]c(=O)c(S(=O)(=O)c3ccccc3)cc1CC2 | > 20 | > 20 | > 20 | 5.6 | > 20 | > 20 | > 20 | > 20 | > 20 | > 20
11 | Cc1c2c(cn1C)CCc1cc(S(=O)(=O)c3ccccc3)c(=O)[nH]c1-2 | > 20 | > 20 | > 20 | > 20 | > 20 | > 20 | > 20 | > 20 | > 20 | > 20
12 | O=c1ccc2ccc3occc3c2o1 [ANGELICIN] | 1.1 | – | 0.9 | – | – | 4.2 | 4 | – | – | –
